CHO parental Ca – ATP-evoked calcium signal inhibitors, parental CHO, primary screen, counter-screen for OX1R antagonist project, cell-based, fluorescence, Fluo-8 calcium dye; 0.63% of 330,000 active; parental CHO-K1, ATP-induced calcium, Fluo-8 fluorescence; inhibition, % at 5.6 µM; AID 463079, 2010;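 active = inhibition above that plate's mean sample inhibition plus 3 SD, cut at about 26% in these data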
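Test system: untransfected parental CHO cell line. Compound: one dose, 5.6 µM nominal. Detection: intracellular calcium via Fluo-8 no-wash fluorescent dye. Measure: % inhibition. Benchmarks: ATP-challenged DMSO wells low, unchallenged DMSO wells high.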
OX1R antag-1 – antagonists of human orexin 1 receptor (OX1R); Orexin/Hypocretin receptor type 1 (Homo sapiens), O43613; OX1R-expressing cells, FRET antagonist read-out; inhibition, % at 6.6 µM; 1.8% of 330,000 active; in the data active = inhibition mostly above about 38%, no sharp cut-off; inactive = mostly below about 40%
GPR7 antagonist – GPR7 receptor antagonists, primary screen, cell-based, fluorescence, single concentration | GPR7-expressing cells, fluorescence antagonist assay | inhibition, % at 4.4 µM | 1.1% of 290,000 active; in the data active = inhibition above about 16%, passing the limit was not always enough;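 also: cells stimulated with the agonist NPW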
Target sequence (P48145 whole entry, looked up): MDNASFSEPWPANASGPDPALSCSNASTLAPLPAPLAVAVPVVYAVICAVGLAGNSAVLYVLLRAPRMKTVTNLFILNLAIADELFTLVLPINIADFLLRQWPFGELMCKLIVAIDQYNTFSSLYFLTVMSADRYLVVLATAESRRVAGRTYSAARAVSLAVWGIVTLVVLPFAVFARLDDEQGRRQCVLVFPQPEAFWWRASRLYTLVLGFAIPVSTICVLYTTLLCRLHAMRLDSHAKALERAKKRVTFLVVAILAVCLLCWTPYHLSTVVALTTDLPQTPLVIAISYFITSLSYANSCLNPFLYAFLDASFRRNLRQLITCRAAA
MPTP inh – mitochondrial permeability transition pore inhibitors, primary screen, biochemical, isolated mouse mitochondria, absorbance | Ca2+ swelling absorbance, 30 min | 1.4% of 360,000 active | inhibition, % at 10 µM;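 active = inhibition of 50% or more, scaled per plate between neutral and stimulator controls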
OX1R antag-2 – OX1R (HCRTR1) antagonists, primary screen, fluorescence, CHO/OX1R cells, Fluo-8 calcium, orexin A | Fluo-8 calcium fluorescence | inhibition, % at 5 µM | 0.43% of 330,000 active;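 active = inhibition above its plate's threshold, mean inhibition of all tested compounds on the plate plus 3 SD, cut at about 37% in these data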
Each line names hits and unclear results; the compound was inactive in the other large screens. Compounds with a hit are over-represented: about 3.8% of the library has one in this group of screens.

COc1ccc(S(=O)(=O)N2CCCC2CNC(=O)C(=O)NCCc2ccccc2)cc1 (stereo not given)	OX1R antag-1 39 (no result: GPR7 antagonist)
C/C(=N\Nc1cccc2cccnc12)c1ccccn1	OX1R antag-1 43
CCCCCN(C(=O)CCC(=O)OCc1ccc(C(C)C)cc1)c1c(N)n(CCCC)c(=O)[nH]c1=O	none (no result: GPR7 antagonist)
CCCCn1c(N)c(N(CCC(C)C)C(=O)c2ccc([N+](=O)[O-])s2)c(=O)[nH]c1=O	OX1R antag-1 37 (no result: GPR7 antagonist)
Cc1cccc(NC(=O)CCS(=O)(=O)c2ccc(Br)cc2)c1	none
CCC/C(C)=N/NC(=O)c1ccccc1O	none
O=C(NCc1ccncc1)[C@@H]1CCCN1C(=O)[C@@H]1CCCN1C(=O)c1ccccc1	none (no result: CHO parental Ca, OX1R antag-1, GPR7 antagonist, OX1R antag-2)
CN(C)C(=O)c1noc2cc([N+](=O)[O-])ccc12	OX1R antag-1 52
COc1cc(OC)c(C(=O)O/N=C(\N)c2cccc(C)c2)cc1OC	OX1R antag-1 36
O=C(CC(=O)c1ccccc1)Nc1ccc(Cl)cc1	none
COc1cc(/C=N/Nc2nncn2/N=C/c2ccc(O)c(OC)c2)ccc1O	OX1R antag-1 68.4
Cc1cccn2c(=O)c3cc(C(=O)NCCN4CCOCC4)c(=N)n(CCN4CCOCC4)c3nc12	OX1R antag-1 53
C/C(=N\NC(=O)c1nnn(-c2nonc2N)c1CN(C)c1ccccc1)c1ccccc1O	OX1R antag-1 55
CN(C)S(=O)(=O)c1ccc(NC(=O)/C=C/c2ccccc2Cl)cc1	none
Cn1c(N)nc2nc[nH]c2c1=S	none (no result: CHO parental Ca, OX1R antag-1, GPR7 antagonist, OX1R antag-2)
NC(=O)COC(=O)c1ccccc1SCC(=O)NC1CCCCCC1	none
O=C(Nc1ccc(N2CCN(C(=O)c3ccco3)CC2)c(Cl)c1)c1cc2ccccc2o1	CHO parental Ca 36, OX1R antag-1 72
N/C(=N\OC(=O)c1cc([N+](=O)[O-])ccc1Cl)c1ccccn1	none
CSc1ccc(S(=O)(=O)NCC(=O)OCC(=O)N(C)CC(=O)Nc2ccccc2Cl)cc1[N+](=O)[O-]	none (no result: GPR7 antagonist)
CSc1ccc(S(=O)(=O)NCC(=O)OCCOc2ccccc2)cc1[N+](=O)[O-]	OX1R antag-1 54 (no result: GPR7 antagonist)
FC(F)(F)c1cccc(-n2c(Cn3nnc4ccccc43)n[nH]c2=S)c1	none
C/C(=N\Nc1cccc2cccnc12)c1ccccc1O	none
COc1ccc(Cl)cc1NS(=O)(=O)c1c(C)[nH]c(C)c1C(=O)N1CCCCC1	OX1R antag-1 49
COc1ccc(CCNC(=O)c2cc3c(=O)n4cccc(C)c4nc3n(CCCN3CCOCC3)c2=N)cc1	none
COc1ccc(-c2oc3ncn(CCN4CCOCC4)c(=N)c3c2-c2ccc(OC)cc2)cc1	OX1R antag-1 38
Nc1nc(CSC(=S)N2CCOCC2)nc(Nc2ccccc2)n1	OX1R antag-1 69
CC(NS(=O)(=O)c1cccc(C(=O)NCc2ccncc2)c1)c1ccccc1 (stereo not given)	none (no result: GPR7 antagonist)
COc1ccc(CCNC(=O)CCS(=O)(=O)c2cccc3nsnc23)cc1OC	OX1R antag-1 77
NC(=O)c1c(NC(=O)c2ccc(F)cc2Cl)sc2c1CCC2	OX1R antag-1 44
O=C1N=C(N2CCOCC2)S/C1=C/c1cccs1	none
C/C(=N/NC(=O)CN(c1ccccc1)S(=O)(=O)c1ccccc1)c1ccccc1O	OX1R antag-1 50
N#CC1=CC2CN(Cc3ccccc3)C1C1C(=O)N(c3ccccc3)C(=O)C21 (stereo not given)	none (no result: CHO parental Ca, OX1R antag-1, GPR7 antagonist, OX1R antag-2)
CC1CCC(N2CCNCC2)CC1 (stereo not given)	none
C/C(CC(=O)N1CCN(C=O)CC1)=N\NC(=O)c1cc2ccccc2cc1O	none
O=C1N=C(N2CCOCC2)S/C1=C\c1ccncc1	OX1R antag-1 39
C[N+]1(C2CCC3CCCC2C3O)CCCCC1 (stereo not given)	none
N/C(=N\c1nc2ccccc2o1)NC(=O)/C=C/c1ccccc1	OX1R antag-1 40
O=C(O)c1ccc(-c2ccc(/C=N/Nc3ccc([N+](=O)[O-])cc3)o2)cc1	CHO parental Ca 64, OX1R antag-2 77
c1ccc(-c2noc(-c3cccc4ccccc34)n2)nc1	OX1R antag-1 66
CCOc1ccc([C@@H]2CC=C(C(=O)O)[C@H](c3cccc(Cl)c3)N2S(=O)(=O)c2ccc(C)cc2)cc1	OX1R antag-1 55 (no result: GPR7 antagonist)
Cc1cccc(-n2c(C)cc(/C=C3\C(=N)N4N=C(CC(C)C)SC4=NC3=O)c2C)c1	none
COc1ccc(CCC(C)N2CCC(CO)(Cc3ccccc3)CC2)cc1 (stereo not given)	none
Cc1cccc(/C(N)=N/OC(=O)c2ccc(F)cc2)c1	none
CSc1cccc(NS(=O)(=O)c2ccc3c(c2)CCN3C(C)=O)c1	CHO parental Ca 64
CC(C)NC(=O)c1noc2cc([N+](=O)[O-])ccc12	OX1R antag-1 67
O=C(NCc1cccnc1)c1ccc(-c2cc(Cl)ccc2Cl)o1	none
O=C(c1ccc(Cl)nc1)N1CCN(S(=O)(=O)c2ccccc2)CC1	none
COc1cc(C=C2C(=O)OC(C)(C)OC2=O)cc(Cl)c1OCC(=O)Nc1ccccc1	none
O=C(c1ccco1)N1CCN(Cc2cc(=O)c(OCc3ccc([N+](=O)[O-])cc3)co2)CC1	OX1R antag-1 38.8 (no result: GPR7 antagonist)
COc1cccc(N(CC(=O)NC2CCCC2)C(=O)CCC(=O)Nc2cc(C)on2)c1	none
COc1ccc2oc(C(=O)OC(C)C(=O)N(C)c3ccccc3)c(C)c2c1 (stereo not given)	none (no result: GPR7 antagonist)
COc1cc2c(cc1OC)CN(C(=S)Nc1ccc(OC(F)F)cc1)CC2	CHO parental Ca 45
CCOc1cccc(/C=C/c2ccc3cccc(O)c3n2)c1O	none
Cc1ccc(Nc2nc(N)nc(CN3CCC(C)CC3)n2)c(C)c1	none
Oc1ccc(N=Nc2ccc3c(c2)OCCO3)c2ncccc12	CHO parental Ca 51, OX1R antag-2 51
O=C(NCCn1cc(SCc2ccccc2)c2ccccc21)c1ccccc1F	CHO parental Ca 66
CCN(CC(=O)Nc1c(F)cccc1F)C(=O)CCC(=O)c1ccc(C)cc1	none (no result: GPR7 antagonist)
COc1ccc([N+](=O)[O-])c(S(=O)(=O)c2ccccc2)n1	GPR7 antagonist 20
CC(=O)Nc1ccc(N=NC2C(=O)N(C(N)=S)N=C2C)cc1 (stereo not given)	OX1R antag-1 34
COc1ccccc1NC(=O)COC(=O)c1oc2ccccc2c1C	OX1R antag-1 51
COc1cc(OC)cc(-c2nnc(SCc3c(F)cccc3Cl)o2)c1	CHO parental Ca 38
O=C1C(SCCO)=C(SCCO)C(=O)c2ccccc21	CHO parental Ca 48, OX1R antag-1 67, OX1R antag-2 47 (no result: GPR7 antagonist)
COc1ccc(C(=O)OCC#CCSc2nnc(-c3cccc4ccccc34)o2)cc1	none (no result: GPR7 antagonist)
CCOC(=O)c1c(C)oc2c1c(C(c1ccccc1)N1CCOCC1)c(O)c1ccccc12 (stereo not given)	OX1R antag-1 62
COc1ccc(CN(CCc2ccccc2)Cc2ccccc2)cc1OC	OX1R antag-1 60

Screening data deposited in PubChem BioAssay by several laboratories.
